Measured values from ChEMBL document CHEMBL4251566 (Eur J Med Chem, 2018).

Assays:
[1] = tested on: Ramos; assay: Induction of apoptosis in human Ramos cells assessed as viable cells at 10 uM after 72 hrs by Annexin V-FITC/propidium iodide staining based flow cytometry (reference value: 98.7%); format: functional; details: read-out: Activity
[2] = tested on: Ramos; assay: Induction of apoptosis in human Ramos cells assessed as necrotic cells at 5 uM after 72 hrs by Annexin V-FITC/propidium iodide staining based flow cytometry (reference value: 0.7%); format: functional
[3] = tested on: PBMC; assay: Cytotoxicity against human PBMCs assessed as induction of morphological changes at <10 uM after 24 hrs by AO/PI staining-based phase contrast microscopy; format: cell-based
[4] = tested on: Ramos; assay: Antitumor activity against human Ramos cells xenografted in po dosed CB17/SCID mouse assessed as reduction in tumor growth administered as qd for 14 days; format: functional, organism-based
Procedure, shortened: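 Female CB17/SCID mice, 5–6 weeks old and 20–25 g, received 3×10⁶ Ramos cells in 0.1 mL PBS subcutaneously in the right axilla. From day 3 after implantation, dosing was oral at 30 or 60 mg/kg for 14 days; vehicle controls got oral 25% PEG-400. Tumor volume was A×B²/2 from caliper diameters. Tumor weight was taken at sacrifice, and body weight was tracked. n = 5.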

[5] = tested on: Ramos; assay: Induction of apoptosis in human Ramos cells assessed as early apoptotic cells at 10 uM after 72 hrs by Annexin V-FITC/propidium iodide staining based flow cytometry (reference value: 0.0%); format: functional
[6] = tested on: Ramos; assay: Antiproliferative activity against human Ramos cells after 72 hrs by CCK-8 assay
[7] = tested on: Ramos; assay: Induction of apoptosis in human Ramos cells assessed as early apoptotic cells at 5 uM after 72 hrs by Annexin V-FITC/propidium iodide staining based flow cytometry (reference value: 0.0%); format: functional
[8] = target: T1, Tyrosine-protein kinase JAK3 (Homo sapiens, UniProt P52333); assay: Inhibition of recombinant N-terminal GST-tagged human JAK3 (781 to end residues) expressed in baculovirus infected Sf9 insect cells using Poly(4:1 Glu,Tyr) peptide substrate incubated for 60 mins by ADP-Glo luminescence assay
T1 sequence (P52333 whole entry): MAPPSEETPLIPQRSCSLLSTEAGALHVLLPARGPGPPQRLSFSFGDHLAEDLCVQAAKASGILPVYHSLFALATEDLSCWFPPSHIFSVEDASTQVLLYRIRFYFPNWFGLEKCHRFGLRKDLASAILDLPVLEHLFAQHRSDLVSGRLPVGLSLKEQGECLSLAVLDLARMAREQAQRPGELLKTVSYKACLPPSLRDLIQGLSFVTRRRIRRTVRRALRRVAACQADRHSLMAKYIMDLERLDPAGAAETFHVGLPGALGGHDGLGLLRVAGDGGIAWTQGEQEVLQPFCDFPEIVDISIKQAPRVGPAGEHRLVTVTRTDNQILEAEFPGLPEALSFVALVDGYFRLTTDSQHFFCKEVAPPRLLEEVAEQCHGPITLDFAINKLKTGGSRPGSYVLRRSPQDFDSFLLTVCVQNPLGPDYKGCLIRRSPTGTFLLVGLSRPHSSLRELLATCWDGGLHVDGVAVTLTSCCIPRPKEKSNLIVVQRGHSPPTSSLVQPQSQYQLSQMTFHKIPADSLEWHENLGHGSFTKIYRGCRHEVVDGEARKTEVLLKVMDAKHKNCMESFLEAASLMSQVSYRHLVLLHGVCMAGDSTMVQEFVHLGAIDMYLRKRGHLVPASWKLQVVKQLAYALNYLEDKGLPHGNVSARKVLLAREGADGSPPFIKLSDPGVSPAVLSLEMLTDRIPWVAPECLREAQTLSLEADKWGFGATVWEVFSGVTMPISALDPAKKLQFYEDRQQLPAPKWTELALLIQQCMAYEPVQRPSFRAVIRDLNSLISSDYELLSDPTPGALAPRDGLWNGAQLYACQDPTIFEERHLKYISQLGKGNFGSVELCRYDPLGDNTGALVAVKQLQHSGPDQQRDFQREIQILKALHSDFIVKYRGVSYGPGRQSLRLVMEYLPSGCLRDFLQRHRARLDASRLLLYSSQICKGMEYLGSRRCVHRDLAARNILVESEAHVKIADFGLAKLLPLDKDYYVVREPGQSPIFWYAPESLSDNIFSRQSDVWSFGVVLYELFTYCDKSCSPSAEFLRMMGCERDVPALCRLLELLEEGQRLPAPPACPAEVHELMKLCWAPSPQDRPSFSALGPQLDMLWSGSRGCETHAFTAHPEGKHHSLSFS
Procedure, shortened: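 ADP-Glo luminescent kinase assay. The kinase reaction ran 60 min at room temperature in 1× kinase buffer. ADP-Glo reagent was added to stop the reaction and deplete ATP, followed by 40 min at room temperature. Detection reagent then converted ADP to ATP for a luciferase readout, followed by 30 min at room temperature. Luminescence was integrated over 0.5–1 s, and IC50 came from curve fitting.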

[9] = tested on: Ramos; assay: Induction of apoptosis in human Ramos cells assessed as total apoptosis rate at 10 uM after 72 hrs by Annexin V-FITC/propidium iodide staining based flow cytometry relative to control
[10] = tested on: Ramos; assay: Induction of apoptosis in human Ramos cells assessed as total apoptosis rate at 20 uM after 72 hrs by Annexin V-FITC/propidium iodide staining based flow cytometry relative to control

| IC50 [6] [µM] | IC50 [8] [µM] | SMILES | viability at 10 µM [1] [%] | Activity [2] [%] | Activity [3] | TGI [4] | Activity [5] [%] | Activity [7] [%] | Activity [9] [%] | Activity [10] [%] |
| --- | --- | --- | --- | --- | --- | --- | --- | --- | --- | --- |
| 2.46 | 0.00834 | C=CC(=O)Nc1cccc(Nc2nc(Nc3ccc(OCC(=O)N4CCOCC4)c(Cl)c3)ncc2Cl)c1 | 29 | 0.9 | Non-Toxic | Dose-dependent effect | 59 | 54.8 | 69.9 | 79.5 |
| 4.85 | 0.00083 | C=CC(=O)Nc1cccc(Nc2nc(Nc3ccc(OCCCN4CCOCC4)cc3)ncc2Cl)c1 | 20.1 | 6.6 | Non-Toxic | Dose-dependent effect | 67.6 | 50.8 | 77.2 | 80.2 |
